Results published in ChEMBL document CHEMBL1133748, “Synthesis and cytotoxic and antitumor activity of benzo[b]pyrano[3, 2-h]acridin-7-one analogues of acronycine” (J Med Chem, 2000).
“And” between values parts separate entries of the source, which are not always exact repeats. Equal values may be shown once.

Assays:
L1210 = test: In vitro inhibition of L1210 cell proliferation.; assay type: functional, cell-based; settings: Mus musculus
In short: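 L1210 murine leukemia cells grown in RPMI 1640 with 10% fetal calf serum, 2 mM glutamine, penicillin/streptomycin, 10 mM HEPES pH 7.4. Exposed 48 h to nine serial drug dilutions in triplicate. Microculture tetrazolium assay read-out. IC50 = concentration halving optical density versus untreated controls; mean of at least 2 separate experiments.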

Mus musculus [1] = test: Optimal therapeutic effect without toxicity in mice inoculated ip with P388 cells on day 0 with 12.5 mg/kg ip of compound on day 1; assay type: functional; settings: route intraperitoneal
Mus musculus [2] = test: Optimal therapeutic effect without toxicity in mice inoculated ip with P388 cells on day 0 with 12.5 mg/kg iv of compound on day 1; assay type: functional
Mus musculus [3] = test: Optimal therapeutic effect without toxicity in mice inoculated ip with C38 cells on day 0 with 3.12 mg/kg iv of compound measured on day 31; assay type: functional, MC-38
Mus musculus [4] = test: Optimal therapeutic effect without toxicity in mice inoculated ip with C38 cells on day 0 with 6.25 mg/kg iv of compound measured on day 31; assay type: functional, MC-38
Mus musculus [5] = test: Optimal therapeutic effect without toxicity in mice inoculated ip with P388 cells on day 0 with 12.5 mg/kg iv of compound on day 1
Mus musculus [6] = test: Optimal therapeutic effect without toxicity in mice inoculated ip with P388 cells on day 0 with 200 mg/kg ip of compound on day 1; assay type: functional; settings: route intraperitoneal

COc1cc2c(c3c1c(=O)c1cc4ccccc4cc1n3C)[C@@H](OC(=O)CC(C)C)[C@@H](OC(=O)CC(C)C)C(C)(C)O2
IC50 (L1210): 0.5 µM

COc1cc2c(c3c1c(=O)c1cc4ccccc4cc1n3C)[C@@H](OC(C)=O)[C@@H](OC(=O)CC(C)C)C(C)(C)O2
IC50 (L1210): 0.5 µM

C=C1Oc2cc(OC)c3c(=O)c4cc5ccccc5cc4n(C)c3c2C1(C)C
IC50 (L1210): 14.1 µM

CCC(=O)O[C@@H]1c2c(cc(OC)c3c(=O)c4cc5ccccc5cc4n(C)c23)OC(C)(C)[C@@H]1OC(=O)CC
IC50 (L1210): 0.9 µM

COc1cc2c(c3c1c(=O)c1cc4ccccc4cc1n3C)[C@@H](O)[C@@H](OC(=O)c1ccccc1)C(C)(C)O2
IC50 (L1210): 1.7 µM

Oc1cc(O)c2c(O)c3cc4ccccc4cc3nc2c1
IC50 (L1210): 6 µM

C=C1Oc2cc(O)c3c(O)c4cc5ccccc5cc4nc3c2C1(C)C
IC50 (L1210): 3.2 µM

CC1(C)C=Cc2c(cc(O)c3c(O)c4cc5ccccc5cc4nc23)O1
IC50 (L1210): 10.2 µM

COc1c2c(cc3c1c(=O)c1cc4ccccc4cc1n3C)OC(C)(C)C=C2
IC50 (L1210): 4.9 µM

Cn1c2cc3ccccc3cc2c(=O)c2c(O)cc3c(c21)C=CC(C)(C)O3
IC50 (L1210): 17.9 µM

C=C1Oc2cc3c(c(OC)c2C1(C)C)c(=O)c1cc2ccccc2cc1n3C
IC50 (L1210): 8.5 µM

C=C1Oc2cc(O)c3c(=O)c4cc5ccccc5cc4n(C)c3c2C1(C)C
IC50 (L1210): 9 µM

COc1cc2c(c3c1c(=O)c1cc4ccccc4cc1n3C)[C@H]1OC(=O)OC1C(C)(C)O2 (stereo partly drawn)
IC50 (L1210): 0.02 µM | T/C (survival) (Mus musculus [1]): 327% | T/C (survival) (Mus musculus [2]): 157% | T/C (tumor vol) (Mus musculus [3]): 18%

COc1cc2c(c3c1c(=O)c1cc4ccccc4cc1n3C)[C@@H](O)[C@@H](OC(=O)CC(C)C)C(C)(C)O2
IC50 (L1210): 1.9 µM

COc1cc2c(c3c1c(=O)c1cc4ccccc4cc1n3C)[C@@H](OC(C)=O)[C@@H](OC(C)=O)C(C)(C)O2
IC50 (L1210): 0.6 µM | T/C (survival) (Mus musculus [1]; 12.5 mg/kg): 213% and 178% | T/C (tumor vol) (Mus musculus [4]): 4%

COc1cc2c(c3c1c(=O)c1cc4ccccc4cc1n3C)[C@@H](OC(C)=O)[C@@H](OC(=O)c1ccccc1)C(C)(C)O2
IC50 (L1210): 0.2 µM

COc1cc2c(c3c1c(=O)c1cc4ccccc4cc1n3C)[C@@H](O)[C@@H](O)C(C)(C)O2
IC50 (L1210): 40.8 µM

COc1cc2c(c3c1c(=O)c1ccccc1n3C)[C@@H](OC(C)=O)[C@@H](OC(C)=O)C(C)(C)O2 (racemic)
IC50 (L1210): 3.4 µM | T/C (survival) (Mus musculus [1]): 224% | T/C (survival) (Mus musculus [5]): 202%

COc1cc2c(c3c1c(=O)c1ccccc1n3C)C=CC(C)(C)O2 [ACRONINE]
IC50 (L1210): 19.9 µM | T/C (survival) (Mus musculus [6]): 125%

COc1cc2c(c3c1c(=O)c1cc4ccccc4cc1n3C)C=CC(C)(C)O2 [BENZO[B]ACRONYCINE]
IC50 (L1210): 1.9 µM
